Laboratory results as given in ChEMBL document CHEMBL4689842, “EUbOPEN Chemogenomics Library wave 1” (2021).

Columns and labels:
Format in all cases: toxicity, cell-based
[1] = system: U2OS; experiment: Multiplex assay against U2OS; details: human
In short: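 Tubulin, mitochondrial-mass and membrane-permeability phenotypes are per cents of healthy-nucleus cells. Cells were gated by CellPathfinder machine learning into Hoechst high-intensity objects or normal cells, normal cells into healthy, pyknosed or fragmented nuclei, and pyknosed cells into mitotic or apoptotic. Before that, live cells stained at seeding with Hoechst33342, BioTracker Green Microtubule Cytoskeleton Dye, MitoTracker Red and Annexin V Alexa Fluor 680 were imaged on a CQ1 microscope at 37°C and 5% CO2 after compound addition.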

[2] = system: HEK-293T; experiment: Incucyte cell viability with HEK293T; details: human, 10 µM, compound concentration 10 uM; further: filed as whole numbers so only -1 and 0 and 1 occur
[3] = system: Fibroblast; experiment: Incucyte cell viability with human fibroblast; details: 10 µM, compound concentration 10 uM; further: filed as whole numbers so only -1 and 0 and 1 occur
[4] = system: U2OS; experiment: Incucyte cell viability with U2OS; details: human, 10 µM, compound concentration 10 uM; further: filed as whole numbers so only -1 and 0 and 1 occur
[5] = 12 h, 1 µM, compound concentration 1 uM, replicate 1
[6] = 12 h, 1 µM, compound concentration 1 uM, replicate 2
[7] = 12 h, 10 µM, compound concentration 10 uM, replicate 1
[8] = 12 h, 10 µM, compound concentration 10 uM, replicate 2
[9] = 24 h, 1 µM, compound concentration 1 uM, replicate 1
[10] = 24 h, 1 µM, compound concentration 1 uM, replicate 2
[11] = 24 h, 10 µM, compound concentration 10 uM, replicate 1
[12] = 24 h, 10 µM, compound concentration 10 uM, replicate 2
[13] = 48 h, 1 µM, compound concentration 1 uM, replicate 1
[14] = 48 h, 1 µM, compound concentration 1 uM, replicate 2
[15] = 48 h, 10 µM, compound concentration 10 uM, replicate 1
[16] = 48 h, 10 µM, compound concentration 10 uM, replicate 2
[17] = 0 h, replicate number 1, timepoint 0 hours
[18] = 6 h, replicate number 1, timepoint 6 hours
[19] = 12 h, replicate number 1, timepoint 12 hours
[20] = 18 h, replicate number 1, timepoint 18 hours
[21] = 24 h, replicate number 1, timepoint 24 hours

O=C(O)c1ccc2cc(-c3ccc(O)c(C45CC6CC(CC(C6)C4)C5)c3)ccc2c1 [O-DEMETHYLATED ADAPALENE]
Population Apoptotic (%) [1, 5]: 50% | Population Fragmented Nuclei (%) [1, 5]: 21% | Population Healthy Nuclei (%) [1, 5]: 66% | Population Hoechst High Intensity Objects (%) [1, 5]: 11% | Population Membrane Permeable-Phenotype (%) [1, 5]: 13% | Population Mitochondria Different-Phenotype (%) [1, 5]: 12% | Population Mitotic Cells (%) [1, 5]: 50% | Population Normal (%) [1, 5]: 88% | Population Pyknosed Nuclei (%) [1, 5]: 11% | Population Tubulin-Different-Phenotype (%) [1, 5]: 15% | Total Cell Count [1, 5]: 98 | Population Apoptotic (%) [1, 6]: 100% | Population Fragmented Nuclei (%) [1, 6]: 8% | Population Healthy Nuclei (%) [1, 6]: 87% | Population Hoechst High Intensity Objects (%) [1, 6]: 9% | Population Membrane Permeable-Phenotype (%) [1, 6]: 6% | Population Mitochondria Different-Phenotype (%) [1, 6]: 16% | Population Mitotic Cells (%) [1, 6]: 0% | Population Normal (%) [1, 6]: 90% | Population Pyknosed Nuclei (%) [1, 6]: 3% | Population Tubulin-Different-Phenotype (%) [1, 6]: 16% | Total Cell Count [1, 6]: 62 | Population Apoptotic (%) [1, 7]: 66% | Population Fragmented Nuclei (%) [1, 7]: 9% | Population Healthy Nuclei (%) [1, 7]: 85% | Population Hoechst High Intensity Objects (%) [1, 7]: 6% | Population Membrane Permeable-Phenotype (%) [1, 7]: 4% | Population Mitochondria Different-Phenotype (%) [1, 7]: 15% | Population Mitotic Cells (%) [1, 7]: 33% | Population Normal (%) [1, 7]: 93% | Population Pyknosed Nuclei (%) [1, 7]: 4% | Population Tubulin-Different-Phenotype (%) [1, 7]: 11% | Total Cell Count [1, 7]: 205 | Population Apoptotic (%) [1, 8]: 100% | Population Fragmented Nuclei (%) [1, 8]: 11% | Population Healthy Nuclei (%) [1, 8]: 87% | Population Hoechst High Intensity Objects (%) [1, 8]: 2% | Population Membrane Permeable-Phenotype (%) [1, 8]: 1% | Population Mitochondria Different-Phenotype (%) [1, 8]: 16% | Population Mitotic Cells (%) [1, 8]: 0% | Population Normal (%) [1, 8]: 97% | Population Pyknosed Nuclei (%) [1, 8]: 1% | Population Tubulin-Different-Phenotype (%) [1, 8]: 25% | Total Cell Count [1, 8]: 83 | Population Apoptotic (%) [1, 9]: 30% | Population Fragmented Nuclei (%) [1, 9]: 15% | Population Healthy Nuclei (%) [1, 9]: 73% | Population Hoechst High Intensity Objects (%) [1, 9]: 11% | Population Membrane Permeable-Phenotype (%) [1, 9]: 10% | Population Mitochondria Different-Phenotype (%) [1, 9]: 13% | Population Mitotic Cells (%) [1, 9]: 70% | Population Normal (%) [1, 9]: 89% | Population Pyknosed Nuclei (%) [1, 9]: 11% | Population Tubulin-Different-Phenotype (%) [1, 9]: 10% | Total Cell Count [1, 9]: 100 | Population Apoptotic (%) [1, 10]: 100% | Population Fragmented Nuclei (%) [1, 10]: 7% | Population Healthy Nuclei (%) [1, 10]: 89% | Population Hoechst High Intensity Objects (%) [1, 10]: 6% | Population Membrane Permeable-Phenotype (%) [1, 10]: 6% | Population Mitochondria Different-Phenotype (%) [1, 10]: 30% | Population Mitotic Cells (%) [1, 10]: 0% | Population Normal (%) [1, 10]: 93% | Population Pyknosed Nuclei (%) [1, 10]: 3% | Population Tubulin-Different-Phenotype (%) [1, 10]: 18% | Total Cell Count [1, 10]: 60 | Population Apoptotic (%) [1, 11]: 64% | Population Fragmented Nuclei (%) [1, 11]: 15% | Population Healthy Nuclei (%) [1, 11]: 77% | Population Hoechst High Intensity Objects (%) [1, 11]: 5% | Population Membrane Permeable-Phenotype (%) [1, 11]: 4% | Population Mitochondria Different-Phenotype (%) [1, 11]: 20% | Population Mitotic Cells (%) [1, 11]: 35% | Population Normal (%) [1, 11]: 94% | Population Pyknosed Nuclei (%) [1, 11]: 7% | Population Tubulin-Different-Phenotype (%) [1, 11]: 14% | Total Cell Count [1, 11]: 206 | Population Apoptotic (%) [1, 12]: 0% | Population Fragmented Nuclei (%) [1, 12]: 14% | Population Healthy Nuclei (%) [1, 12]: 81% | Population Hoechst High Intensity Objects (%) [1, 12]: 7% | Population Membrane Permeable-Phenotype (%) [1, 12]: 7% | Population Mitochondria Different-Phenotype (%) [1, 12]: 26% | Population Mitotic Cells (%) [1, 12]: 100% | Population Normal (%) [1, 12]: 92% | Population Pyknosed Nuclei (%) [1, 12]: 3% | Population Tubulin-Different-Phenotype (%) [1, 12]: 28% | Total Cell Count [1, 12]: 83 | Population Apoptotic (%) [1, 13]: 50% | Population Fragmented Nuclei (%) [1, 13]: 16% | Population Healthy Nuclei (%) [1, 13]: 75% | Population Hoechst High Intensity Objects (%) [1, 13]: 7% | Population Membrane Permeable-Phenotype (%) [1, 13]: 7% | Population Mitochondria Different-Phenotype (%) [1, 13]: 31% | Population Mitotic Cells (%) [1, 13]: 50% | Population Normal (%) [1, 13]: 92% | Population Pyknosed Nuclei (%) [1, 13]: 7% | Population Tubulin-Different-Phenotype (%) [1, 13]: 13% | Total Cell Count [1, 13]: 117 | Population Apoptotic (%) [1, 14]: 71% | Population Fragmented Nuclei (%) [1, 14]: 9% | Population Healthy Nuclei (%) [1, 14]: 80% | Population Hoechst High Intensity Objects (%) [1, 14]: 2% | Population Membrane Permeable-Phenotype (%) [1, 14]: 10% | Population Mitochondria Different-Phenotype (%) [1, 14]: 42% | Population Mitotic Cells (%) [1, 14]: 28% | Population Normal (%) [1, 14]: 97% | Population Pyknosed Nuclei (%) [1, 14]: 9% | Population Tubulin-Different-Phenotype (%) [1, 14]: 21% | Total Cell Count [1, 14]: 73 | Population Apoptotic (%) [1, 15]: 72% | Population Fragmented Nuclei (%) [1, 15]: 33% | Population Healthy Nuclei (%) [1, 15]: 47% | Population Hoechst High Intensity Objects (%) [1, 15]: 9% | Population Membrane Permeable-Phenotype (%) [1, 15]: 0% | Population Mitochondria Different-Phenotype (%) [1, 15]: 34% | Population Mitotic Cells (%) [1, 15]: 27% | Population Normal (%) [1, 15]: 90% | Population Pyknosed Nuclei (%) [1, 15]: 19% | Population Tubulin-Different-Phenotype (%) [1, 15]: 7% | Total Cell Count [1, 15]: 213 | Population Apoptotic (%) [1, 16]: 90% | Population Fragmented Nuclei (%) [1, 16]: 14% | Population Healthy Nuclei (%) [1, 16]: 70% | Population Membrane Permeable-Phenotype (%) [1, 16]: 20% | Population Mitochondria Different-Phenotype (%) [1, 16]: 54% | Population Mitotic Cells (%) [1, 16]: 9% | Population Pyknosed Nuclei (%) [1, 16]: 14% | Population Tubulin-Different-Phenotype (%) [1, 16]: 45% | Total Cell Count [1, 16]: 83 | Growth Rate [2, 17]: 1 | Growth Rate ([2]; 0 h, replicate number 2, timepoint 0 hours): 0 | Growth Rate [2, 18]: 0 | Growth Rate [2, 19]: 0 | Growth Rate [2, 20]: 0 | Growth Rate [2, 21]: 0 | Growth Rate [3, 17]: 0 | Growth Rate [3, 18]: 0 | Growth Rate [3, 19]: 0 | Growth Rate ([3]; 12 h, replicate number 2, timepoint 12 hours): 1 | Growth Rate [3, 20]: 0 | Growth Rate [3, 21]: 0 | Growth Rate [4, 17]: 0 | Growth Rate [4, 19]: 1 | Growth Rate [4, 20]: 1 | Growth Rate [4, 21]: 0
